Laboratory results taken from ChEMBL document CHEMBL1944618, “Synthesis and antifungal activity of a new series of 2-(1H-imidazol-1-yl)-1-phenylethanol derivatives” (Eur J Med Chem, 2012).
≈ marks a conversion by molar mass, not a printed value.

Tests used:
Candida albicans [1] = assay: Antifungal activity against Candida albicans after 48 hrs by M27-A3 CLSI method; type: functional
Procedure, shortened: (§1)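 Broth microdilution in RPMI 1640, two-fold serial dilutions, final test range 0.125–64 µg mL-1 (fluconazole reference 0.0078–128 µg mL-1). Inoculum 1.0×10^3–1.5×10^3 cells mL-1 from yeasts grown 24 h at 35 °C on Sabouraud dextrose agar. Incubation 35 °C, read at 48 h. MIC = lowest concentration giving >50% turbidity decrease versus growth control. Run three times in triplicate. C. parapsilosis ATCC22019 served as QC.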

Candida albicans [2] = assay: Antifungal activity against Candida albicans ATCC 24433 after 48 hrs by M27-A3 CLSI method; type: functional; procedure, shortened: as §1
Candida albicans [3] = assay: Antifungal activity against Candida albicans ATCC 3153 after 48 hrs by M27-A3 CLSI method; type: functional; details: ATCC 3153, 48 h; procedure, shortened: as §1
Candida albicans [4] = assay: Antifungal activity against Candida albicans ATCC 10231 after 48 hrs by M27-A3 CLSI method; type: functional; details: ATCC 10231, 48 h; procedure, shortened: as §1
Candida albicans [5] = assay: Antifungal activity against Candida albicans ATCC 76615 after 48 hrs by M27-A3 CLSI method; type: functional; details: ATCC 76615, 48 h; procedure, shortened: as §1
Candida = assay: Antifungal activity against Candida sp. after 48 hrs by M27-A3 CLSI method; type: functional; procedure, shortened: as §1
Candida parapsilosis [6] = assay: Antifungal activity against Candida parapsilosis after 48 hrs by M27-A3 CLSI method; type: functional; details: Lodderomyces parapsilosis; procedure, shortened: as §1
Candida parapsilosis [7] = assay: Antifungal activity against Candida parapsilosis ATCC 22019 after 48 hrs by M27-A3 CLSI method; type: functional; details: Lodderomyces parapsilosis, ATCC 22019, 48 h; procedure, shortened: as §1
Candida parapsilosis [8] = assay: Antifungal activity against Candida parapsilosis DSM 11224 after 48 hrs by M27-A3 CLSI method; type: functional; procedure, shortened: as §1
Candida tropicalis [9] = assay: Antifungal activity against Candida tropicalis after 48 hrs by M27-A3 CLSI method; type: functional; procedure, shortened: as §1
Candida tropicalis [10] = assay: Antifungal activity against Candida tropicalis DSM 11953 after 48 hrs by M27-A3 CLSI method; type: functional; details: DSM 11953, 48 h; procedure, shortened: as §1
Pichia kudriavzevii [11] = assay: Antifungal activity against Candida krusei after 48 hrs by M27-A3 CLSI method; type: functional; procedure, shortened: as §1
Pichia kudriavzevii [12] = assay: Antifungal activity against Candida krusei DSM 6128 after 48 hrs by M27-A3 CLSI method; type: functional; details: DSM 6128, 48 h; procedure, shortened: as §1
Nakaseomyces glabratus [13] = assay: Antifungal activity against Candida glabrata after 48 hrs by M27-A3 CLSI method; type: functional; procedure, shortened: as §1
Nakaseomyces glabratus [14] = assay: Antifungal activity against Candida glabrata PMC 0805 after 48 hrs by M27-A3 CLSI method; type: functional; details: PMC 0805, 48 h; procedure, shortened: as §1
[15] = Cytotoxicity against human U937 cells after 48 hrs by MTT assay; type: cell-based, U-937
Procedure, shortened: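 U937 human monocytic cells, 2×10^4 per well, in phenol-red-free RPMI 1640 with 10% FBS, L-glutamine, penicillin and streptomycin. Exposed 48 h at 37 °C, 5% CO2, to compounds dissolved in DMSO at final 8–128 µg mL-1, at least five concentrations, each in three replicates. MTT added for 3–4 h, crystals dissolved, OD read at 570 nm. CC50 taken against DMSO-only control. Means ± SD from three independent experiments.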

[16] = Selectivity index, ratio of CC50 for human U937 cells to MIC for Candida Sp.; type: functional, U-937
Procedure, shortened: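 SI = CC50 from the 48 h U937 MTT assay divided by the mean MIC across all Candida species. That MIC comes from CLSI M27-A3 broth microdilution in RPMI 1640, 35 °C, read at 48 h.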

Pichia kudriavzevii [17] = assay: Antifungal activity against Candida krusei PMC 0613 after 48 hrs by M27-A3 CLSI method; type: functional; procedure, shortened: as §1
Pichia kudriavzevii [18] = assay: Ratio MIC for fluconazole to compound for Candida krusei after 48 hrs by M27-A3 CLSI method; type: functional
Candida tropicalis [19] = assay: Antifungal activity against Candida tropicalis DSM11953 after 48 hrs by M27-A3 CLSI method
Candida tropicalis [20] = assay: Antifungal activity against Candida tropicalis PMC 0910 after 48 hrs by M27-A3 CLSI method; type: functional; details: PMC 0910, 48 h; procedure, shortened: as §1
Pichia kudriavzevii [21] = assay: Ratio MIC for fluconazole to compound for Candida krusei PMC 0613 after 48 hrs by M27-A3 CLSI method; type: functional
Pichia kudriavzevii [22] = assay: Ratio MIC for fluconazole to compound for Candida krusei PMC0613 after 48 hrs by M27-A3 CLSI method

Compound | MIC (Candida albicans [1]) [µg/mL] | MIC50 (Candida albicans [1]) [µg/mL] | MIC90 (Candida albicans [1]) [µg/mL] | MIC (Candida albicans [2]) [µg/mL] | MIC (Candida albicans [3]) [µg/mL] | MIC (Candida albicans [4]) [µg/mL] | MIC (Candida albicans [5]) [µg/mL] | MIC (Candida) [µg/mL] | MIC50 (Candida) [µg/mL] | MIC90 (Candida) [µg/mL] | MIC (Candida parapsilosis [6]) [µg/mL] | MIC (Candida parapsilosis [7]) [µg/mL] | MIC (Candida parapsilosis [8]) [µg/mL] | MIC (Candida tropicalis [9]) [µg/mL] | MIC (Candida tropicalis [10]) [µg/mL] | MIC (Pichia kudriavzevii [11]) [µg/mL] | MIC (Pichia kudriavzevii [12]) [µg/mL] | MIC (Pichia kudriavzevii [17]) [µg/mL] | Ratio (Pichia kudriavzevii [18]) | MIC (Candida tropicalis [19]) [µg/mL] | further results
O=C(OC(Cn1ccnc1)c1ccc(F)cc1)c1ccc(-c2ccccc2)cc1 (racemic) | 4.4 (≈ 11.4 µM) | 4 (≈ 10.4 µM) | 8 (≈ 20.7 µM) | 1.5 (≈ 3.88 µM) | 0.25 (≈ 0.647 µM) | 8 (≈ 20.7 µM) | 4 (≈ 10.4 µM) | 2.5 (≈ 6.47 µM) | 1 (≈ 2.59 µM) | 8 (≈ 20.7 µM) | 1.3 (≈ 3.36 µM) | 2 (≈ 5.18 µM) | 0.42 (≈ 1.09 µM) | 4.08 (≈ 10.6 µM) | 1 (≈ 2.59 µM) | 2.25 (≈ 5.82 µM) | 4 (≈ 10.4 µM) | 0.83 (≈ 2.15 µM) | 11 | 2.17 (≈ 5.62 µM) | MIC (Nakaseomyces glabratus [13]): 1 µg/mL (≈ 2.59 µM); MIC (Nakaseomyces glabratus [14]): 1 µg/mL (≈ 2.59 µM); CC50 at 48 h [15]: 41.5 µg/mL (≈ 107 µM); Selectivity Index [16]: 12
O=C(OC(Cn1ccnc1)c1ccc(Cl)cc1)c1ccc(-c2ccccc2)cc1 (racemic) | 1.7 (≈ 4.22 µM) | 1 (≈ 2.48 µM) | 4 (≈ 9.93 µM) | – | 0.125 (≈ 0.31 µM) | 1 (≈ 2.48 µM) | 4 (≈ 9.93 µM) | 1.9 (≈ 4.72 µM) | 1 (≈ 2.48 µM) | 4 (≈ 9.93 µM) | 1.05 (≈ 2.61 µM) | 1 (≈ 2.48 µM) | – | 0.89 (≈ 2.21 µM) | 0.125 (≈ 0.31 µM) | 3.7 (≈ 9.18 µM) | 4 (≈ 9.93 µM) | – | 7 | – | MIC (Candida albicans [2]; Candida albicans, ATCC 24433, 48 h, read-out: MIC): 0.25 µg/mL (≈ 0.621 µM); MIC (Candida parapsilosis [8]; Lodderomyces parapsilosis, DSM 11224, 48 h, read-out: MIC): 0.25 µg/mL (≈ 0.621 µM); MIC (Candida tropicalis [20]): 1 µg/mL (≈ 2.48 µM); MIC (Nakaseomyces glabratus [13]): 1 µg/mL (≈ 2.48 µM); MIC (Nakaseomyces glabratus [14]): 1 µg/mL (≈ 2.48 µM); CC50 at 48 h [15]: 88.3 µg/mL (≈ 219 µM); Selectivity Index [16]: 49.1; MIC (Pichia kudriavzevii [17]; Pichia kudriavzevii, PMC 0613, 48 h, read-out: MIC): 1 µg/mL (≈ 2.48 µM)
O=C(OC(Cn1ccnc1)c1ccccc1)c1ccc(-c2ccccc2)cc1 (racemic) | 3.7 (≈ 10 µM) | 1 (≈ 2.71 µM) | 8 (≈ 21.7 µM) | 0.37 (≈ 1 µM) | 0.25 (≈ 0.679 µM) | 1 (≈ 2.71 µM) | 4 (≈ 10.9 µM) | 2.1 (≈ 5.7 µM) | 0.5 (≈ 1.36 µM) | 4 (≈ 10.9 µM) | 0.7 (≈ 1.9 µM) | 2 (≈ 5.43 µM) | 0.33 (≈ 0.896 µM) | 0.5 (≈ 1.36 µM) | 0.25 (≈ 0.679 µM) | 4.7 (≈ 12.8 µM) | 2 (≈ 5.43 µM) | 0.67 (≈ 1.82 µM) | 5 | 0.58 (≈ 1.57 µM) | MIC (Nakaseomyces glabratus [13]): 4 µg/mL (≈ 10.9 µM); MIC (Nakaseomyces glabratus [14]): 4 µg/mL (≈ 10.9 µM); CC50 at 48 h [15]: > 128 µg/mL; Selectivity Index [16]: >44.1
O=C(OC(Cn1ccnc1)c1ccc(F)cc1)c1ccc(-c2ccccc2)cc1 (single isomer, unassigned; (-)) | – | – | – | 0.125 (≈ 0.323 µM) | – | – | – | – | – | – | – | – | 0.08 (≈ 0.207 µM) | – | – | – | – | 0.125 (≈ 0.323 µM) | 90 | 0.27 (≈ 0.699 µM) | Ratio (Pichia kudriavzevii [21]): 90; Ratio (Pichia kudriavzevii [22]): 90
O=C(OC(Cn1ccnc1)c1ccccc1)c1ccc(-c2ccccc2)cc1 (single isomer, unassigned; (-)) | – | – | – | 0.15 (≈ 0.407 µM) | – | – | – | – | – | – | – | – | 0.125 (≈ 0.339 µM) | – | – | – | – | 0.37 (≈ 1 µM) | 30 | 0.15 (≈ 0.407 µM) | Ratio (Pichia kudriavzevii [21]): 30; Ratio (Pichia kudriavzevii [22]): 30
